# In the library only some 2.1% were active in any assay of this set; here they are far more common.
# CCR6 antag: antagonists of human CCR6 receptor. P51684. CHO-K1 CCR6 PathHunter beta-arrestin, luminescence, CCL20-stimulated. inhibition, % at 20 µM. actives 0.49% (n = 340,000). AID 493098;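 active = compounds whose inhibition of the agonist-driven luminescence signal at 20 µM reaches about 50%, limit read from the data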;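 note: cells stimulated with CCL20 at 14 nM final; plate controls were DMSO with CCL20 for no effect and DMSO without agonist for full effect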
# APJ ag: APJ receptor agonism | P35414 | CHO-K1 APJ PathHunter beta-arrestin, luminescence; 0% DMSO wells, 100% apelin | activation, % at 20 µM | actives 0.11% (n = 330,000) | AID 2520;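 active = activation more than six SD over the plate average, tested at 20 µM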;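 note: 0% = DMSO alone and 100% = apelin-13 at 10 nM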
# Target sequence (P35414 whole entry, looked up): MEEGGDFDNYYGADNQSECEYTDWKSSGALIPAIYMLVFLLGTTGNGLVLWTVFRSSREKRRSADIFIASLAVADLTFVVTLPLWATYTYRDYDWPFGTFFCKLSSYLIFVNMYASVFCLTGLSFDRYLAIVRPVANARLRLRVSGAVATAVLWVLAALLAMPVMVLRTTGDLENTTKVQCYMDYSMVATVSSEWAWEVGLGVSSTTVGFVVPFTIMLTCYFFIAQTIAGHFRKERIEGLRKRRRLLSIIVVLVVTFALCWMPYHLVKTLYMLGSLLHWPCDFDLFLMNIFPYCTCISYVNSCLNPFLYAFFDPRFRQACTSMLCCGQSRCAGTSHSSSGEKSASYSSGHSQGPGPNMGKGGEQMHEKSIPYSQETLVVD
#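 assay system = CHO-K1 APJ beta-arrestin complementation cell line | input = cell density 1000 per well | dosing = compound 20 µM once, DMSO 1% | timing = compound 90 min 25 °C, reagent 1 h | measured by = luminescence from split beta-galactosidase complementation, Galacton Star/Emerald II substrate | read-out basis = APJ agonist activity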
# CXCR6 block: CXCR6 (human) receptor inhibition; O00574; CHO-K1 PathHunter CXCR6 beta-arrestin, luminescence; inhibition, % at 20 µM; actives 0.36% (n = 360,000); AID 602244; in the data active = inhibition above about 34%, passing the limit was not always enough;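 note: antagonist mode with CXCL16 agonist at 10 nM final; 0% = 10 nM CXCL16 with DMSO and 100% = unstimulated wells without agonist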
# HTR2A ag: agonists of mouse serotonin 5-HT2A receptor (HTR2A) | P35363 | CHO-K1 mHTR2A beta-arrestin complementation, luminescence; percent of 30 µM serotonin response | activation, % at 7.6 µM | actives 0.66% (n = 360,000) | AID 624169;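 active = activation above a run cutoff, the mean activation of all tested compounds plus 3 SD, cut at about 14% in these data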;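 note: 0% = plate median of compound wells and 100% = 30 µM serotonin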
# APJ antagonist: antagonists of human APJ apelin receptor; P35414; CHO-K1 APJ beta-arrestin complementation, luminescence; inhibition, % at 20 µM; actives 0.32% (n = 330,000); AID 2521;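 active = inhibition above about 40% at 20 µM, limit read from the data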;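 note: cells challenged with 10 nM apelin-13 agonist together with compound; plate controls were apelin-13 plus DMSO wells for no effect and DMSO wells lacking apelin-13 for full effect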
# EBI2 block: antagonists of human EBI2 receptor; P32249; EBI2 beta-arrestin recruitment, luminescence, 7a,25-OHC stimulated; inhibition, % at 5 µM; actives 0.81% (n = 360,000); AID 651636; in the data active = inhibition above about 38%;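 note: enzyme fragment complementation signal reports receptor beta-arrestin coupling in cells; 0% = agonist plus DMSO wells and 100% = wells without agonist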
# Active calls of the source: *; · = no result shown.
SMILES,CCR6 antag,APJ ag,CXCR6 block,HTR2A ag,APJ antagonist,EBI2 block
Cc1ccc(-c2cc(-c3ccc(Cl)cc3)c(C#N)c(N)n2)o1,86*,-4,8,1,-19,-1
COC(=O)C/C=C/N(Cc1ccccc1OC)S(=O)(=O)CCl,8,·,13,9,·,-9
COC1=C(Br)C(=O)c2ncccc2C1=O,79*,·,59*,4,·,-27
CCCN(CCC)Cc1c(C(=O)N/N=C/c2c[nH]c3ccccc23)nnn1-c1nonc1N,-5,0,-6,-4,-6,7
COc1cccc(CN2CCNC(=O)C2CC(=O)NCC2CCOCC2)c1 (stereo not drawn),-1,0,-5,-3,-7,-1
COc1ccc(CCNC(=O)C2CCN(C(=O)c3ccccc3)CC2)cc1,57*,-3,·,·,5,·
CCCCNC(=O)O[C@@H]1C[C@H]2CCC(=O)N3CC[C@@H](C1)[C@@H]23,-1,0,-6,-1,-57,-8
Cc1ccc(S(=O)(=O)Nc2ccc(F)cc2)cc1C(=O)N1CCOCC1,-5,-2,-2,-1,6,3
COc1ccc(/C=C/C2=NNC(=O)CC2)cc1,77*,-2,3,0,-31,4
CCCC1CC(C(=O)NC(C(C)Cl)C2OC(SC)C(O)C(O)C2O)N(C)C1 (stereo not drawn),7,-4,0,6,7,-8
COc1ccc(Cn2c(C3CC3)nc3ccc(NC(=O)c4cccnc4)cc3c2=O)cc1,11,-1,-9,-5,-2,53*
CC(/C=N/NC(=O)c1sc(N)nc1C)=C\c1ccccc1,7,-1,-4,-5,-14,-2
O=[N+]([O-])c1ccc(N=Cc2sc3ccccc3c2O)cc1,52*,-3,-8,-3,1,2
Cc1cc(C)nc(SCc2cc(=O)c(OC(=O)c3ccc(Cl)c([N+](=O)[O-])c3)co2)n1,13,1,21,-3,58*,1
N#Cc1cc(Oc2cccc3cccnc23)c(-n2nnc3ccccc32)cc1C#N,11,3,-5,-8,-9,79*
CC(C)(C)OC(=O)N(CCc1ccccc1)Cc1ccccc1OCc1cccc(NC(=O)/C=C/c2ccccc2)c1,13,·,-2,1,·,20
C=CCS/C(N)=N\N=C\c1cc(Br)cc([N+](=O)[O-])c1O,62*,-3,34*,1,23,1
O=C(c1ccc(NS(=O)(=O)c2ccccc2)cc1)N1CCN(c2ccccc2)CC1,23,-3,7,-5,-13,-4
O=C(Oc1c(Cl)cc(Cl)c2cccnc12)c1cccc([N+](=O)[O-])c1,68*,-5,38,-4,18,11
CC1CN(CCC(=O)Nc2ccccc2F)CC(C)O1 (stereo not drawn),4,3,5,-4,8,-13
COc1ccc(CC(=O)Nc2cccc(-c3nnc(-c4cccc(C)c4)o3)c2)cc1OC,0,24*,-8,8,-22,-10
CNC[C@@H](Cc1ccccc1)NC[C@@H](CC1CCCCC1)NCCCc1ccccc1,41,9,-4,0,32,-27
COc1ccc2c3n(nc2c1)CCN=C3c1cc(Cl)c(N)c(Cl)c1,5,7,-14,0,5,35
COC(=O)C1CN(C(=O)C(C)Oc2ccc(C)c(C)c2)c2ccccc2O1 (stereo not drawn),15,-7,5,-2,8,-2
CSCCC(C(=O)NC1CCCC1)n1c(-c2ccncc2)nc2ccccc21 (stereo not drawn),·,·,·,-4,·,4
SMILES,CCR6 antag,APJ ag,CXCR6 block,HTR2A ag,APJ antagonist,EBI2 block
CCN(CC)c1ccc(/C=C2\C(=O)N(c3nnc(C)c(=O)[nH]3)N=C2C)cc1,48,-2,28,-1,16,63*
COc1ccc(NC(=O)CN2CCCCC2)c([N+](=O)[O-])c1,17,2,-4,16*,8,9
O=C1Nc2ccccc2C1=Nc1ccc(Cl)cc1,65*,·,33,2,·,17
N#CC(C#N)=C(N)/C(C#N)=C/c1cc(O)c(O)c(O)c1,70*,-7,55*,6,57*,8
C=C(CN(C)C)C(=O)c1cc(OC)c(OC)cc1OC,63*,·,38*,1,·,13
C=CCn1c(SCC(=O)Nc2ccc(-c3nc4ccc(C)cc4s3)cc2)nnc1-c1ccccc1,-22,·,1,0,·,-79
CN(C(=O)CSc1n[nH]c(-c2cccs2)n1)C1CCS(=O)(=O)C1 (stereo not drawn),-11,-1,8,4,-30,-4
NS(=O)(=O)c1ccc(NC2=CC(c3ccc([N+](=O)[O-])cc3)N(c3ccc(S(N)(=O)=O)cc3)C2=O)cc1 (stereo not drawn),50*,-1,60*,1,32,-8

# Compound activity from PubChem.
